Screening data: PubChem, several laboratories
HSF1 activator – HSF-1 activators, primary screen, NIH3T3-HGL cells, MG132 stress, luminescence, single point; NIH3T3-HGL HSF-1 luciferase reporter, 8 h; 100% = twice DMSO control signal; activation, % at 9 µM; 300,000 tested, 1.7% active; AID 504408, 2011;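 active = mean replicate activation of at least 50% with a set share of replicates each reaching 50%; inconclusive = only one of those two conditions met; inactive = mean below 50% and too few replicates reaching it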
AI-2 QS mod – Vibrio harveyi AI-2 quorum sensing modulators, primary screen, JMH597 strain, luminescence/OD600 ratio | activity change, % at 7.5 µM | AID 2094, 2009 | Vibrio harveyi JMH597 AI-2 luminescence/OD600 ratio, 9 h; stronger effect = lower value; strain lacks LuxN and CqsS sensors; 0 = neutral-control median | 300,000 tested, 0.4% active; in the data active = activity change below about -75%, passing the limit was not always enough; inconclusive = no clear call, values can overlap the other calls;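 note: luminescence divided by OD600 gain over 9 h not by final OD600 alone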
HCV core dimer – inhibitors of HCV core protein dimerization, primary screen, biochemical, TR-FRET, high-throughput; inhibition, % at 5 µM; 300,000 tested, 0.33% active; TR-FRET GST/Flag-core106 dimerization, 1536-well;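 active = inhibition above the mean of all tested compounds plus 3 SD, set per screening campaign, cut at about 45% in these data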
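Assay system: Tagged HCV core106 pair (GST and Flag) | Buffer or medium: KF-containing HEPES buffer, pH 7.45, DTT, CHAPS, BSA | Also added: Eu donor and XL665 acceptor anti-tag antibodies | Dosing: One concentration, 5 µM, in 0.5% DMSO | Timing: 4 h at 22.5 °C | Technique: TR-FRET 671 and 617 nm emission | Repeats: Singlicate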
PHOSPHO1 inh – PubChem AID 1565. Phosphoethanolamine/phosphocholine phosphatase (Homo sapiens), Q8TCT1. recombinant PHOSPHO1, absorbance phosphatase assay. inhibition, % at 13.3 µM. 290,000 tested, 1.1% active; in the data active = inhibition above about 60%
Target sequence (Q8TCT1 whole entry, looked up): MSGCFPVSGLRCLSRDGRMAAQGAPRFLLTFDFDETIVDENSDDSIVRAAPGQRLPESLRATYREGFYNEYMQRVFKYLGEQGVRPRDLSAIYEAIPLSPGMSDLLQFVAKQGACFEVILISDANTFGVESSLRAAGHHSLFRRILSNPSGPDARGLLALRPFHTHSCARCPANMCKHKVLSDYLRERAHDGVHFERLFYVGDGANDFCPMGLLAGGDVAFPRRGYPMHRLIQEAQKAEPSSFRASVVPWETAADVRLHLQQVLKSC
HSF1 inh – HSF1 inhibitors in luciferase reporter cells, primary screen, cell-based, NIH3T3, luminescence; activity change, negative = inhibition, % at 7.5 µM (by protocol); 300,000 tested, 0.77% active; NIH3T3-HGL HSE-luciferase, MG132-induced, luminescence 8 h; stronger effect = lower value;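 active = more than half of replicate wells show activity change below -50%, luminescence cut by over half; inconclusive = some wells, but at most half, below -50%; inactive = no replicate well below -50%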;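 note: luciferase reports HSF-1 transcriptional activity via heat shock element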
ALR inh – inhibitors of human ALR sulfhydryl oxidase, primary screen, biochemical, H2O2 detection, HRP-luminol luminescence, single point | FAD-linked sulfhydryl oxidase ALR (Homo sapiens), P55789 | purified ALR, DTT oxidation | inhibition, % (no concentration beside the values) | 290,000 tested, 3.8% active | AID 485317, 2010;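 active = mean replicate inhibition above about 79%, with every replicate also reaching it, limit read from the data; inconclusive = only one of the two criteria met; inactive = mean below limit and not every replicate reaching it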
Target sequence (P55789 whole entry, looked up): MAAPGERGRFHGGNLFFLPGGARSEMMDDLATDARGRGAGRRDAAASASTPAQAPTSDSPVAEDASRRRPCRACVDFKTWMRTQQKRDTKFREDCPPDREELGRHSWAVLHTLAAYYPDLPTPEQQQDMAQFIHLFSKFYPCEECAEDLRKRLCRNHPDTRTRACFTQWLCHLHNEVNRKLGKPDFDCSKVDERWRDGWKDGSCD
Each line names hits and unclear results; the compound was inactive in the other large screens. The list is not random: actives were taken first. Their share in the collection is about 6.8%.

CCC(C)NC(=O)CS(=O)Cc1nc(-c2ccccc2C)oc1C (configuration not stated)	ALR inh 98.3
COc1cc(/C=C/C(=O)Nc2cccc(S(=O)(=O)NC3=NCCCCC3)c2)ccc1OCC#N	none (no result: PHOSPHO1 inh)
O=[N+]([O-])c1c(Nc2ccccc2O)cc(Cl)c2nonc12	HSF1 activator 207, AI-2 QS mod inconclusive (no result: HCV core dimer)
Cc1ccc2c(c1)sc1ncc(NC(=O)c3ccc(F)cc3)c(=O)n12	none
CCOc1cc(/C=C2/SC(=S)NC2=O)ccc1OC(=O)c1ccco1	ALR inh 98
CCn1c(SCC(=O)N/N=C/c2cc(OC)c(O)c(OC)c2)nc2ccccc21	ALR inh 99
CCCCn1c(N)c(N(CCOC)C(=O)CN(C)CC(=O)Nc2ccc(Cl)c(Cl)c2)c(=O)[nH]c1=O	none (no result: HSF1 activator, AI-2 QS mod, HCV core dimer, PHOSPHO1 inh, HSF1 inh)
CCOc1ccccc1C(=O)NC1CC2CCCC(C1)N2Cc1nnnn1Cc1ccco1 (configuration not stated)	none (no result: ALR inh)
Nc1cccc(-c2cnc3ccccc3n2)c1	ALR inh 99
CCN1CCN(C(=O)CS(=O)(=O)Cc2nc(-c3ccccc3C)oc2C)CC1	none
COCCn1c(=O)[nH]c(=O)c2c(C(F)(F)F)cc(-c3cccs3)nc21	none
CN(CC(=O)Nc1cccc(F)c1)C(=O)CCc1nc2sc3c(c2c(=O)[nH]1)CCCC3	ALR inh 91 (no result: PHOSPHO1 inh)
CCOC(=O)c1c(C)c(C(=O)NCCc2ccccc2)c(C)n1C	HSF1 activator 77
CCCCCCCCN1[C@@H](CC(=O)O)c2cc(C(F)(F)F)ccc2S1(=O)=O	ALR inh 98 (no result: PHOSPHO1 inh)
COc1ccc(N2Cc3ccc(C(=O)N/N=C\c4ccc(O)cc4O)cc3C2)cc1	HCV core dimer 68.3 (no result: ALR inh)
C=CCNc1nc(C(=O)OCC(=O)Nc2cc(S(C)(=O)=O)ccc2Cl)cs1	none (no result: PHOSPHO1 inh)
COc1ccc(NC(=O)C/C(C)=N/NC(=O)c2cnccn2)cc1	none
CCOC(=O)CSc1nc2sc3c(c2c(=O)n1-c1ccccc1)CCN(C)C3	ALR inh 100
Cn1nc(C(=O)Nc2nc(-c3ccc(F)cc3)cs2)ccc1=O	none (no result: ALR inh)
CCC(=O)Nc1ccc(NC(=O)c2ccc3c(c2)OCO3)cc1	none
Cc1ccccc1CNC(=O)CN(c1ccccc1Cl)S(C)(=O)=O	none
Cc1ccc(/C=N\NC(=O)Cc2noc3ccccc23)cc1	HSF1 inh -86.8 (no result: ALR inh)
CCOC(=O)c1ccccc1Nc1cn(C(C)=O)c2ccccc12	none (no result: ALR inh)
O=C(Nc1cccc(C(=O)N2CCOCC2)c1)c1ccccc1Cl	none
CC(C)c1ccc(NC2CCCN(C(=O)c3ccccc3-c3ncc[nH]3)C2)cc1 (configuration not stated)	ALR inh 87.5
O=C(CSc1ccc2c(c1)OCCO2)Nc1ccc(Cl)cn1	ALR inh 89
CC(C)c1ccc(S(=O)(=O)N2CCN(CC(=O)c3ccc(O)c(O)c3)CC2)cc1	ALR inh 99
COc1ccc(NC(=O)CSc2nc3[nH]ncc3c(=O)[nH]2)cc1OC	ALR inh 95.9 (no result: PHOSPHO1 inh)
CC(/C=N/NC(=O)CSc1nnc(SCc2ccccc2)s1)=C\c1ccco1	HCV core dimer 48
Cc1cc(N=Nc2ccc(Cl)cc2)cc(CN2CCCC2)c1O	HSF1 inh -60, ALR inh 99
Cc1cccc(N/N=C2/COC(C)(C)CC2=O)c1	ALR inh 92.9
O=C(O)c1ccc(N/N=C/c2ccc3nccnc3c2)cc1	HSF1 inh -81.0
O=C1NC(Cc2ccccc2)C(=O)N1CC(=O)N1CCCc2ccccc21 (configuration not stated)	none
CC(C)=N/N=C1/NC(=O)C(CC(=O)Nc2cc(Cl)ccc2C)S1 (configuration not stated)	none
CCCN1C(=O)COc2ccc(-c3n[nH]c(=O)c4ccccc34)cc21	none
Cc1cc(CSC(=N)N)c(CSC(=N)N)cc1C	ALR inh 99
CC(C)(C)Cc1nnc(NC(=O)CN2C(=O)c3ccccc3C2=O)s1	none
Nc1ccc(C23CC4CC(CC(O)(C4)C2)C3)cc1	HSF1 inh -78 (no result: ALR inh)
O=C(COC(=O)/C=C/c1ccccc1[N+](=O)[O-])NCc1ccco1	none (no result: HSF1 activator, AI-2 QS mod, HCV core dimer, PHOSPHO1 inh, HSF1 inh)
c1cncc(-c2nn3c(Cn4cnc5ccccc54)nnc3s2)c1	PHOSPHO1 inh 69
Cn1c2ccc(F)cc2c2ncn(CCN3CCOCC3)c(=O)c21	HSF1 activator 160 (no result: ALR inh)
CCCn1c(N)c(C(=O)CSc2nnc(N)s2)c(=O)[nH]c1=O	none (no result: HSF1 activator, AI-2 QS mod, HCV core dimer, PHOSPHO1 inh, HSF1 inh)
O=C(/C=C/c1ccco1)NCC(=O)N/N=C/c1ccc(Cl)cc1	none
Cc1cc2c(cc1S(=O)(=O)CCC(=O)N(C)Cc1ccccc1)OCC(=O)N2	none
CCOc1ccc(NC(=O)CSc2nnc(Cc3csc(C)n3)o2)cc1	none
COC(=O)c1ccc(OCC(=O)c2ccccc2OC)cc1	none
COc1ccc(Nc2cc(C)nc(NCc3ccccc3)n2)cc1	ALR inh 75.0
CC(C)c1ccc(NC2CCCN(C(=O)CCn3cnnn3)C2)cc1 (configuration not stated)	none
COc1ccc(NC(=O)CCSc2ccc(F)cc2)cc1	HSF1 activator 55
CC1CCc2[nH]c3ccc(C(=O)N4CCCC(C(F)(F)F)C4)cc3c2C1 (configuration not stated)	none (no result: PHOSPHO1 inh)
CCc1ccc(/C=C2\Oc3cc(OC(=O)N4CCOCC4)ccc3C2=O)cc1	HSF1 inh -75.8
Cn1c(N)c(N2CCCCC2)c(=O)n(CC(=O)Nc2cccc(C#N)c2)c1=O	none (no result: HSF1 activator, AI-2 QS mod, HCV core dimer, PHOSPHO1 inh, HSF1 inh)
COc1cc(-c2cc(=O)c3c(O)c(OC)c(OC)cc3o2)cc(OC)c1O	ALR inh 77
CCN(Cc1ccccc1)C(=S)NC(=O)c1ccccc1Br	none
Nc1nc(SCC(=O)Nc2ccccc2Sc2ccccc2)n[nH]1	none
Cc1cc(NC(=O)C2CC(=O)N(c3ccc(F)cc3)C2)no1 (configuration not stated)	none
OCC(CO)(CO)NCC(O)CN1c2ccccc2Sc2ccccc21 (configuration not stated)	ALR inh 99
O=C1Nc2ccccc2O/C1=C\c1ccccc1Br	none
O=C(O)CCCSc1nccn1-c1ccccc1	none
CCOc1ccccc1NC(=O)CCCNC(=O)Cn1cnc2sc(C)c(C)c2c1=O	none
CC(=O)c1ccc(O)c(CSc2nncn2C)c1	none
COc1ccc(S(=O)(=O)NCC2CCCN(Cc3ccc(O)cc3)C2)cc1 (configuration not stated)	none
COc1ccc(NS(=O)(=O)c2cc(NC(=O)c3cccc(OCc4c(C)noc4C)c3)ccc2OC)cc1	HSF1 activator 57.0
Cc1ccc(-n2c(SCC(=O)N(C)C3CCS(=O)(=O)C3)nc3ccccc3c2=O)c(C)c1 (configuration not stated)	none (no result: HSF1 activator, AI-2 QS mod, HCV core dimer, PHOSPHO1 inh, HSF1 inh)
